Data on seven compounds can be found in PMC11742495 (Breast Cancer Research : BCR, 2025).

Data set [1] deals with endometrium. Briefly: Uterine SERM agonist study. Format: in vivo, BALB/c mice. To be noted: ovariectomized mice, three days of treatment, with and without E2. The procedure, abridged: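 Adult ovariectomized BALB/c mice were randomized to 8 groups and dosed once daily for 3 consecutive days. Treatments: vehicle (0.2% Tween 80/0.5% CMC); E2 (0.1 mL of 0.1 µg/mL in 95% cottonseed oil/5% ethanol); test compound 50 mg/kg orally; reference SERM 50 mg/kg in vehicle; reference SERD 25 mg/kg in cottonseed oil/ethanol. Each active arm was run ± E2. Uteri were weighed, formalin-fixed, embedded and H&E-stained.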

The conditions of data set [2]: cited from earlier work.
The target in data set [3] is T1, Y537S ERα-SRC3 interaction (Homo sapiens, UniProt P03372, Y537S).
T1 sequence (P03372 1-595 Y537S): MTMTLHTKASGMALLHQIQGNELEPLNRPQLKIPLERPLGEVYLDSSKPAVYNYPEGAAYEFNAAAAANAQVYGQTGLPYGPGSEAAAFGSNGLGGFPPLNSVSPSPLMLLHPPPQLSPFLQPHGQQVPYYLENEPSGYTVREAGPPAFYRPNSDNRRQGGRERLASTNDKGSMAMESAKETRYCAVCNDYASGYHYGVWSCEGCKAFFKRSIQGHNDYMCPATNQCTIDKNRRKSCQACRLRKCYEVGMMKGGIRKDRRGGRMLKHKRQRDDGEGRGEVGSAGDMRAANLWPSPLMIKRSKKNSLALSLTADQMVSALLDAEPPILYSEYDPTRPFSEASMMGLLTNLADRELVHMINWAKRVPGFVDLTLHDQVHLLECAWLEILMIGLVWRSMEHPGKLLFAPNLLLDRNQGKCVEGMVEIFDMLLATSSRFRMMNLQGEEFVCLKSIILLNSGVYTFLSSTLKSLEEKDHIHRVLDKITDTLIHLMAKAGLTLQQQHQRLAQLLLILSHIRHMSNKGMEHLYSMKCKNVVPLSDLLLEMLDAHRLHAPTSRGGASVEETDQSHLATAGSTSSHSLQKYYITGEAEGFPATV
Briefly: cell-based. The class given is cell-based. To be noted: for IC50: 1 nM E2, 48 h.

Data set [4] deals with heterozygous, luciferase-tagged Y537S ESR1 MCF7 xenograft. Briefly: Comparative murine xenograft study T6I-29-1A vs ICI. Format: in vivo, NOD/SCID mice.
In data set [5] the target is T2, WT ERα-SRC3 interaction (Homo sapiens, UniProt P03372).
T2 sequence (P03372 1-595): T1 sequence (P03372 1-595 Y537S) with S537Y
As to the kind of experiment: cell-based. As to conditions: 1 nM E2, 48 h.

Where [6] appears, read: difference between WT-SRC3 and Y537S-SRC3.
Where [7] appears, read: 25 mg/kg, T6I-29-1A IP five times per week, ICI SC once per week, vs vehicle.

Where a chain is given by its changes, count along the chain named. Read-outs that look alike come from different tables or passages of the source.

Take `CC/C(=C(\c1ccc(O)cc1)c1ccc(OCCN(C)C)cc1)c1ccccc1` [Compound 4OHT, 4-hydroxytamoxifen]: the endometrium thickness result in data set [1] is recorded as “significantly increased width”.

As to `CC/C(=C(\c1ccccc1)c1ccc(OCCN(C)C)cc1)c1ccccc1` [tamoxifen], in data set [2], the protein binding entry was “greater than 98%”.

On to `CCNCCc1ccc(CN(CC)c2cc(OC)ccc2[C@@H]2CCc3cc(O)ccc3C2)cc1` [Rad1901, elacestrant], for which the ΔIC50 in data set [3] (setting [6]) is reported as 3560.03.

Consider `C[C@]12CC[C@@H]3c4ccc(O)cc4C[C@@H](CCCCCCCCC[S+]([O-])CCCC(F)(F)C(F)(F)F)[C@H]3[C@@H]1CC[C@@H]2O` (stereo partly shown) [ICI, fulvestrant], for which the endometrium thickness entry in data set [1] was “diminished the thickness”. In addition, the “tumor bioluminescent signal (IVIS) vs vehicle” value in data set [4] (25 mg/kg SC once per week) is given as “no significant difference in bioluminescent signal”. Further, the final uterine weights entry in data set [4] (25 mg/kg, T6I-29-1A IP five times per week, ICI SC once per week) is recorded as “significantly decreased final uterine weights”. In data set [4] (setting [7]), the survival entry is reported as “significantly prolonged” and the “tumor growth (digital caliper)” value is given as “significantly blunted tumor growth”. In addition, in data set [4] (no significance noted), the “ER target gene expression in tumors (RT-qPCR)” value was “heightened”.

Turning to `C[C@@H]1Cc2c(ccc3[nH]ncc23)[C@@H](c2ccc(NC3CN(CCCF)C3)cn2)N1CC(F)(F)F` [Cam, camizestrant], the ΔIC50 in data set [3] is 44.67.

In data set [3] (setting [6]), `Oc1ccc2c(c1)CC[C@H](c1ccccc1)[C@@H]2c1ccc(OCCN2CCCC2)cc1` [Laso, lasofoxifene] came in with a ΔIC50 of 9.59.

Turning to `C[C@@H]1Cc2c([nH]c3ccccc23)[C@@H](c2c(F)cc(NC3CN(CCCF)C3)cc2F)N1CC(F)(F)CO` [Gir, giredestrant], the IC50 in data set [5] (WT-SRC3 IC50 ± StDev) is 0.00068 ± 0.00025 µM; in data set [5] (WT-SRC3 Log(IC50) ± StDev), 0.000676 µM; in data set [3] (Y537S-SRC3 IC50 ± StDev), 0.0476 ± 0.0114 µM; in data set [3] (Y537S-SRC3 Log(IC50) ± StDev), 0.0479 µM. For the same compound, the ΔIC50 in data set [3] (setting [6]) is reported as 46.95.

One may read the IC50 as the midpoint of a concentration-inhibition curve.
